Tests used:
[1] = test system: MS2 coat protein; test: apparent Kd, MS2 coat protein; higher = weaker binding; RNA-MaP array
Outline: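 Designed RNAs were transcribed in place on an Illumina sequencing chip from sequenced DNA templates. At room temperature and with or without input ligand, they were incubated with fluorescently labeled MS2 coat protein from 1.5 nM to 3 μM, for 0.8–1.5 h at the lowest and 10–20 min at the highest concentrations. Apparent Kd is the median of the binding-curve fits made per cluster, with designs measured on fewer than 10 clusters excluded.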

[2] = test system: MS2 coat protein; test: apparent Kd, MS2 coat protein; higher = weaker binding; RNA-MaP array; FMN 200 µM where present
Outline: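 The apparent Kd is reported as the median of filtered per-cluster binding-curve fits. To get these curves, designs transcribed by stalled E. coli RNA polymerase on Illumina sequencing-chip clusters were titrated with SNAP-549-labelled MS2 coat protein from 0.7 or 1.5 nM, doubling to 3 µM. Titrations were run without and then with constant ligand in 100 mM Tris-HCl pH 7.5, 80 mM KCl, 4 mM MgCl2, BSA, DTT, yeast tRNA and Tween-20, and green signal was normalised to red-channel RNA signal and control-cluster median Fmax.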

[3] = designed as: OFF switch for flavin mononucleotide, no ligand
[4] = ligand present: flavin mononucleotide, designed as: OFF switch for flavin mononucleotide
[5] = designed as: ON switch for flavin mononucleotide, no ligand
[6] = ligand present: flavin mononucleotide, designed as: ON switch for flavin mononucleotide

Sequence | apparent Kd [2, 5] | apparent Kd [2, 6] | apparent Kd [2, 3] | apparent Kd [2, 4] | further results
AAACUCCGCAAGAAGGGUAUUCAAUGAAGUUGUACAGGAUAUUGGCGCAGACAUGAGGAUCACCCAUGUAAGUUCUUCAUGGUU |  |  |  |  | apparent Kd [1, 3]: 125 nM; apparent Kd [1, 4]: 120 nM
AAAGAAAACGGAGGAUAUAGAAAUCCGAAUCCAAACCCGCCAACAUGAGGAUCACCCAUGUGCUUCUAGAAGGCCGAAUGCUAC |  |  |  |  | apparent Kd [1, 5]: 19.8 nM; apparent Kd [1, 6]: 17 nM
AAAGAAAGAGUGAGGAUAUGAUAUAAACAAAAGUAACAGAAGGCACAUGAGGAUCACCCAUGUGACUAUAGAAU |  |  |  |  | apparent Kd [1, 3]: 6.08 nM; apparent Kd [1, 4]: 5.62 nM
AAAUAAACCGAGGAUAUUAGAUUAGCAUACGAUUAAGAAGGCGGAACAUGAGGAUCACCCAUGUUGGGAGGUCU |  |  |  |  | apparent Kd [1, 3]: 67.8 nM; apparent Kd [1, 4]: 211 nM
AAAUCUAACGAGAAGGGAGUGGCCGGCCACUUAGCAGACAUGAGGAUCACCCAUGUGAAGAUCACUCAGGAUAUCGAUAAUCCA |  |  |  |  | apparent Kd [1, 5]: 24.9 nM; apparent Kd [1, 6]: 22.7 nM
AAAUGUACGAAGAAGGCUCUGCCACUGGCCGAGAGAGGAUAUUCACACAUGAGGAUCACCCAUGUCGAACAAAGUACACAGAGC |  |  |  |  | apparent Kd [1, 5]: 8.43 nM; apparent Kd [1, 6]: 7.06 nM
AAUAUGUAAGGAUAUACUGAAAUAAUAAUAAUAAUAAAUGAGUAGAAGGAACAUGAGGAUCACCCAUGUGAAAC |  |  |  |  | apparent Kd [1, 3]: 8.71 nM; apparent Kd [1, 4]: 8.07 nM
AAUGAGGCCUCUCAACAUGAGGAUCACCCAUGUAACGGAACAAAGGAUAUGGUCCAACUACUAACCCAGAAGGUUGUGACAGAA |  |  |  |  | apparent Kd [1, 5]: 49.1 nM; apparent Kd [1, 6]: 40.6 nM
AAUGGGCGAGUAGAGCAUAAUUUCCACUCCCGAGGACCGGUACGGCCGCCACUCGUUCGCUCACAUGAGGAUCACCCAUGUGGUC |  |  |  |  | apparent Kd ([1]; designed as: OFF switch for tryptophan, no ligand): 32.3 nM; apparent Kd ([1]; ligand present: tryptophan, designed as: OFF switch for tryptophan): 57.2 nM
AAUUAUACAUGAGGAUCACCCAUGUCAAAUAUUGAUAGCUGGCAGGAUAUGAUAGAGACGGAAACUCAGAAGGGCCCGAUGAAC |  |  |  |  | apparent Kd [1, 5]: 15 nM; apparent Kd [1, 6]: 12.6 nM
ACAACUCUCACAGGAUAUUGACAUGAGGAUCACCCAUGUAAUCCAGGGCGAACAUAGGACUGACACAAGAAGGGUGACACCAUC |  |  |  |  | apparent Kd [1, 5]: 20.1 nM; apparent Kd [1, 6]: 16.1 nM
ACACAAACAGAAGGAUAUUUCACCAACAAGUCGAAAGAAGGUCUAGUACAUGAGGAUCACCCAUGUCUCAGUACAUCGCCGGUU |  |  |  |  | apparent Kd [1, 3]: 33.7 nM; apparent Kd [1, 4]: 30.9 nM
UUGGACUACGUAGGAUAUGUAGGAUAUUCCUACAUGAGGAUCACCCAUGUUAGCAUGGAAGAAGGACAGAAGGACGUGGUCCAU | 1360 nM | 15.8 nM |  |  | 
UUGGAGUACGUAGGAUAUGUAGGAUAUUCCUACAUGAGGAUCACCCAUGUUUACAUGGAAGAAGGACAGAAGGACGUGCUCCAU | 1120 nM | 14.7 nM |  |  | 
UUGGAGUUCGUAGGAUAUGUAGGAUAUUCCUACAUGAGGAUCACCCAUGUUUACAUGGAAGAAGGACAGAAGGACGAGCUCCAU | 1580 nM | 16.2 nM |  |  | 
UUGGCAACGUAGAAGGGUGACAUGAGGAUCACCCAUGUGCCGAUAUUUCUCGAGAUAUGUCGGCCACAGGAUAUACGUGCGAAC | 107 nM | 120 nM |  |  | 
UUGGUACAUGAGGAUCACCCAUGUGGGUCGGUCGCAGGAUAUGCCCGUGGGCGCUUGCGGGCAGAAGGGUGCCGUA | 392 nM | 102 nM |  |  | 
UUGGUUGUCGUAGGAUAUGUAGGAUAUUCCUACAUGAGGAUCACCCAUGUUCGCAUGGAAGAAGGACAGAAUGACGAUGACCAG | 1110 nM | 27.1 nM |  |  | 
UUGUAGUACGUAGGAUAUCAAUGAGGAUCACCCUGAGAAGGACGUGAGGACAUGAGGAUCACCCAUGUGGAUCACCCAUGUCAU |  |  | 191 nM | 145 nM | 
UUGUGGGAGCAGGAUAUCUUAUUUUUUUUUUGUGGAGAAGGGCUGACAUGAGGAUCACCCAUGUGGUCCUAGAU |  |  | 28.2 nM | 27.9 nM | 
UUGUGUGUAGAGGAUAUCUGCGCGCGCGCGCGCGGAGAAGGCUGUACAUGAGGAUCACCCAUGUUGUGUGUGUG |  |  | 71.8 nM | 29.9 nM | 
UUGUUACAUGAGGAUCACCCAUGUGAGGAUAUGGUUCGGUACUGUCCUGUCGCGUACUCCAGAAGGCACGUGUU |  |  | 30.8 nM | 37.4 nM | 
UUGUUGUAUGUAGGAUAUGCAUAUUAUUAUUAUGCAGAAGGACAUGAGGAUCACCCAUGUAUAUUAUUAUUAUAUAUUAUAUAU |  |  | 30 nM | 49.3 nM | 
UUGUUGUAUGUAGGAUAUGCAUAUUAUUAUUAUGCAGAAGGACAUGAGGAUCACCCAUGUAUGUUAUUAUUAUGUGUUAUGUGU |  |  | 44 nM | 71.5 nM | 
UUGUUUCGUCAUUAACAUGAGGAUCACCCAUGUAUCGUCUCAAAGGAUAUAUAUGCUUGUUUGCUAUAGAAGGUUGAUUGUUGU | 71.2 nM | 67.2 nM |  |  | 
UUUAAUCGAAACAUGAGGAUCACCCAUGUGUUGUAAUUAACAUAGGAUAUUUGUAUACUUUUAUAAGAGAAGGAUGAUAAUACU | 21.2 nM | 15.8 nM |  |  | 
UUUAAUCGAAACAUGAGGAUCACCCAUGUGUUGUAAUUAACAUAGGAUAUUUGUAUGCUUUUGUAAGAGAAGGAUGAUAAUACU | 21.2 nM | 16.1 nM |  |  | 

Sequence | apparent Kd [2, 5] | apparent Kd [2, 6] | apparent Kd [2, 3] | apparent Kd [2, 4] | further results
UUUAGUUGCGCGCAGGAUAUGUAUUAAUAUACAUGAGGAUCACCCAUGUGAGACCAAAUAGGUCUACAGAAGGGCGAAUCGCGAC | 446 nM | 47.6 nM |  |  | 
UUUAUAAAUUAGAAGGCGUGAUGAAUUACAAUAGACAUGAGGAUCACCCAUGUGUAUUCAUGUCAUGAGGAUAUAGUCAUAUAU | 47.2 nM | 19.4 nM |  |  | 
UUUAUACAUGAGGAUCACCCAUGUUAGGAUAUGGCUUUAAUGCCGCCGUCAUUAUCCGCCAGAAGGGACGUGUC |  |  | 32.2 nM | 30.4 nM | 
UUUAUAUUCAGAGGAUAUUGAUGUUGUAUUUUACAAGAAGGCUGAUUGUUUUGUAAUGUUAUUAUACAUGAGGAUCACCCAUGU | 22.1 nM | 15.6 nM |  |  | 
UUUAUGUAAGAGAAGGAGGACUUCAUGAGGAUCACCCAUGUGUUAGUACUUAGGAUAUUUGACAACAUGAGGAUCACCCAUGUC | 59.9 nM | 58.4 nM |  |  | 
UUUAUGUCAGGAUAUGAGUAGUAGAACAAUAGUACUACUACUCAGAAGGGACAUGAGGAUCACCCAUGUUUCUC |  |  | 23.4 nM | 143 nM | 
UUUAUGUCAGGAUAUUCGGAUAGGAAAACGAAAACCUAUCCGAAGAAGGGACAUGAGGAUCACCCAUGUAAAAA |  |  | 217 nM | 151 nM | 
UUUAUGUGAGGAUAUCAGUAGUAAAAAAAUAAAAUUACUACUGAGAAGGCACAUGAGGAUCACCCAUGUACUUC |  |  | 40.2 nM | 30.5 nM | 
UUUAUUUCGGCAGGAUAUACAUGUAUAUAUAUUCCUUCAUAUCUUAUUACAUGAGGAUCACCCAUGUAGAAGGGCCUUCUUCUC |  |  | 38.4 nM | 42.1 nM | 
UUUAUUUUGCAAGGAUAUGUUUAAUUUUAGUUUCCUUACACAUGAGGAUCACCCAUGUUAUACUUACAGAAGGUGCAUAAUUUU |  |  | 173 nM | 94.6 nM | 
UUUGAAUAGGUAGGAUAUACUUUCAAUUUUCUUUUCCUUACAUGAGGAUCACCCAUGUUUACAUUGUAGAAGGACCUCAUUGAU |  |  | 215 nM | 173 nM | 
UUUGCAUUCCGAGGAUAUUCAUAUAAUGACUUCACAUGAGGAUCACCCAUGUGGCGAUAGCCUAGGGAGAAGGCGGUUUGCUUU | 25.6 nM | 20.6 nM |  |  | 
UUUGGGCCUGUGAGGAUAUGCCCGGGUAAAUUUGGGCAGAAGGCACAUGAGGAUCACCCAUGUAAGGGCCCGGG |  |  | 31.5 nM | 21.4 nM | 
UUUGGUUUGCGAGGAUAUGCUUUUAGUAAGUUAGCAGAAGGCGCGUUACAUAGAACCUCUUGUUACAUGAGGAUCACCCAUGUU |  |  | 88.2 nM | 95 nM | 
UUUUAACAUGAGGAUCACCCAUGUCGUUCAAAUCAAGGAUAUCAAGCGUGUGCACACGCCUGAGAAGGUGAAGCUC | 55.8 nM | 98.9 nM |  |  | 
UUUUAACAUGAGGAUCACCCAUGUGAGGAUAUCGAAAUUUAUAUUAAUAUUAAUUAAACGAGAAGGCACAUUUU |  |  | 61.5 nM | 86.4 nM | 
UUUUAACAUGAGGAUCACCCAUGUGAGGAUAUCGAAAUUUAUAUUAAUAUUAUUAUUACGAGAAGGCACAUUUU |  |  | 71.9 nM | 91.1 nM | 
UUUUAACAUGAGGAUCACCCAUGUGAGGAUAUCGUUUUUUUUAUUAAUAUUAAUAAAACGAGAAGGCACAUUUU |  |  | 149 nM | 149 nM | 
UUUUAAUAAUAGAAGGAGCACUACAUGAGGAUCACCCAUGUGUUAGUAGUUAGGAUAUAUAAUAACAUGAGGAUCACCCAUGUA | 83.6 nM | 40.7 nM |  |  | 
UUUUAGCGAGGAUAUACAUUUUUUUUAUUAUCCUCAUUAUUACAUGAGGAUCACCCAUGUAGAAGGCGCAUUUU |  |  | 41 nM | 139 nM | 
UUUUAGUCAGGAUAUCGUUAAUUUAAUUGUUUGUAUUAGUUCGAGAAGGGACAUGAGGAUCACCCAUGUAUUUU |  |  | 33.5 nM | 43 nM | 
UUUUAUAAUACCUCAUGUACAUGAGGAUCACCCAUGUUAACUAAGGAUAUAUAUAAAUUAAUAAUGUAGAAGGUAGUAAUAUUU |  |  | 16.5 nM | 14.3 nM | 
UUUUCAUCAUCAGGAUAUUAACGUGGGCUACUUUAAGAAGGGAUAGUGGGAGAGGAUGUGAAACAUGAGGAUCACCCAUGUUGU | 14.2 nM | 10 nM |  |  | 
UUUUUACUUGUAGGAUAUGGAGACAUGAGGAUCACCCAUGUAUGAUAAGCUAAAUUAUGCUGUGGCCAGAAGGAUAUUAUUCUU | 48.2 nM | 53.7 nM |  |  | 
UUUUUGUGAGGAUAUCAGUAGUAAAUAAAUAAAAUAACUACUGAGAAGGCACAUGAGGAUCACCCAUGUUCUUU |  |  | 18.9 nM | 49.6 nM | 
UUUUUUGUAGUGAGGAUAUCGUUGUGGAUGUGGAUCGAGAAGGCACAUGAGGAUCACCCAUGUUAGUUGUGGUU |  |  | 155 nM | 216 nM | 

From the EternaBench riboswitch data
